Reference: publication PMC5977998 (Journal of the American Chemical Society, 2017)
pIC50: −log10 of the molar value.

Experiments:
[1] = tested on: BCL2 i-motif / BCL2 transcription; conditions: cited from earlier work
[2] = tested on: PDGFR-β 3′-end G-quadruplex; test: CD spectral and thermal-melt analysis with constituent PDGFR-β G-quadruplexes; format: binding, human
Procedure, shortened: (§1)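 Oligo at 5 μM final in 50 mM Tris-HCl with 50 mM K+, pH 7.4. Heated to 95 °C for 5 min, slowly cooled, then incubated 30 min with molar equivalents of compound or DMSO. CD 230–330 nm at room temperature, triplicate scans averaged and baseline-corrected. Melt at 262 nm from 20 to 95 °C at 1 °C/min. Tm by nonlinear regression, ±1 °C.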

[3] = tested on: PDGFR-β NHE G-quadruplexes; conditions: cited from earlier work
[4] = tested on: PDGFR-β promoter WT-NHE luciferase construct; test: Luciferase reporter assay, WT-NHE construct; format: cell-based, human; conditions: 24 h
SK-N-SH = test: MTS cytotoxicity assay in SK-N-SH; format: cell-based; conditions: read-out: IC50 concentration in SK-N-SH
[5] = tested on: PDGFR-β promoter R1 mutant NHE luciferase construct; test: Luciferase reporter assay, R1 NHE construct; format: cell-based, human; conditions: HEK 293, 100 μM, 24 h
HEK293 = test: MTS cytotoxicity assay in HEK293; format: cell-based, human; conditions: read-out: IC50 in HEK 293
[6] = tested on: PDGFR-β Py41 R1 mutant i-motif FRET probe; test: i-motif FRET assay, R1 mutant probe; format: binding, human
WT PDGFR-β i-motif = test: CD spectral and thermal-melt analysis with WT i-motif; format: binding, human; conditions: increasing concentrations of compound
Procedure, shortened: (§2)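 Oligo at 5 μM final in 10 mM sodium cacodylate, pH 6.5. Heated to 95 °C for 5 min, slowly cooled to room temperature, then given molar equivalents of compound or DMSO for 30 min. CD spectra 230–350 nm at room temperature, triplicate scans averaged and baseline-corrected. Melts followed at 286 nm, 20–95 °C at 1 °C/min. Tm by nonlinear regression.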

[7] = tested on: R1 mutant PDGFR-β i-motif; test: CD spectral and thermal-melt analysis with R1 mutant i-motif; format: binding, human
Procedure, shortened: as §2

[8] = tested on: PDGFR-β NHE WT 41-mer (FL Pu41); format: binding, human; conditions: CD spectral and thermal melt analysis
Procedure, shortened: as §1

PDGFR-β transcript = test: qRT-PCR of PDGFR-β transcript in SK-N-SH; format: cell-based; conditions: 24 h, relative to DMSO control
[9] = tested on: PDGFR-β Py41 WT i-motif FRET probe; test: i-motif FRET assay, WT probe; format: binding, human; conditions: probe 20 nM, compound 200 nM, 30 min
[10] = tested on: NO-NHE luciferase construct; test: Luciferase reporter assay, NO-NHE construct; format: cell-based, human; conditions: HEK 293, 100 μM, 24 h

## COc1ccc2c(c1)CN([C@@H](C)[C@H]1CC[C@H]3[C@@H]4CC[C@H]5C[C@@H](O)CC[C@]5(C)[C@H]4CC[C@]13C)CO2 [IMC76]
[1]
  effect on BCL2 transcription: decreasing BCL2 transcription

## Cc1c2ccncc2c(C)c2c1[nH]c1ccc(OCCN(C)C)cc12 [NSC338258]
[2]; 1 mol equiv of compound
  increase in thermal stability of 3′-end G-quadruplex: 4 °C
[2]; 2 mol equiv of compound
  increase in thermal stability of 3′-end G-quadruplex: 9 °C
[3]
  binding to PDGFR-β NHE compared with MYC promoter G-quadruplex: binds almost as well to the PDGFR-β NHE as to the MYC promoter G-quadruplex
[4]; IC50 and 50% IC50 concentrations
  selectivity of luciferase inhibition WT-NHE versus NO-NHE: moderate degree of selectivity

## CN1CCc2ccccc2C1Cc1ccccc1NC(=O)c1sc2ccccc2c1Cl (stereo not shown) [NSC309874]
SK-N-SH
  pIC50: 4.00
[5]
  downregulation of luciferase activity, R1 NHE construct: ~50%
HEK293
  pIC50: < 4.00
[6]; FRET (pH 6.6) high-throughput screening
  increase in FRET of the R1 mutant: more than 2 fold
[6]; probe 20 nM, compound 200 nM, 30 min
  increase in FRET signal, R1 mutant probe: 218%
WT PDGFR-β i-motif
  shift in λMAX of CD spectrum of WT i-motif: from 286 to 279
[7]; CD thermal melt
  effect on Tm of R1 mutant i-motif: small increase in Tm
[7]; increasing concentrations of compound
  effect on CD of R1 mutant i-motif: little change in the CD
[8]
  interaction with PDGFR-β G-quadruplex-forming sequence: negligible interaction
PDGFR-β transcript; 0.5 IC50 (50 μM)
  reduction of PDGFR-β expression: approximately 25%
PDGFR-β transcript; IC50 (100 μM)
  reduction of PDGFR-β expression: ~50%
[4]; HEK 293, 100 μM
  downregulation of luciferase activity, WT-NHE construct: approximately 45%
[9]
  increase in FRET signal, WT probe: 170%
[10]
  effect on luciferase activity, NO-NHE construct: does not inhibit transcription

## Cc1oc2nc1-c1nc(co1)-c1nc(co1)-c1nc(co1)-c1nc(co1)-c1nc(co1)C1=NC(CS1)c1nc-2c(C)o1 (stereo not shown) [telomestatin]
[3]
  G-quadruplex binding selectivity in PDGFR-β NHE: appeared to bind selectively to the 3′-end G-quadruplex
  effect on PDGFR-β: produced a decrease in PDGFR-β

## CC(C)CCC[C@@H](C)[C@H]1CC[C@H]2[C@@H]3CC[C@H]4C[C@H](NC(=O)C[N+]5(C)CCCCC5)CC[C@]4(C)[C@H]3CC[C@]12C.[I-] [IMC48]
[1]
  effect on BCL2 transcription: increased BCL2 transcription
